Results gathered from unrelated publications.
Target: RAC-alpha serine/threonine-protein kinase (AKT1, Homo sapiens, UniProt P31749)

The remaining binding of CS(=O)(=O)N1CCCC(NC(=O)[C@H](CCC2CCCCC2)NC(=O)c2ccc(CNc3ncnc4c3nnn4-c3ccccc3)cc2)C1 (stereo partly shown) is reported as 100% (cell-free assay; competition with immobilised ligand; 0.1 µM).
The remaining binding of CN(C)c1nccc(-c2cnn3ncccc23)n1 is reported as 100% (binding; 1 µM).
O=C(NCCCN1CCOCC1)c1ccc(Nc2ncc(Cl)c(-c3ccc(Cl)s3)n2)cc1 gave a remaining binding of 100% (binding; competition with immobilised ligand; 1 µM).
CS(=O)(=O)N1CCCC(NC(=O)[C@H](CCC2CCCCC2)NC(=O)c2ccc(CNC(=O)c3cnc4ccccn34)cc2)C1 (stereo partly shown) gave a remaining binding of 100% (cell-free assay; competition with immobilised ligand; 0.1 µM).
For FC(F)(F)Oc1cccc(-c2cnc3ccc(-c4ccncc4)nn23)c1, the remaining binding was 88% (cell-free assay; competition with immobilised ligand; 5 µM).
With O=C(NCCCN1CCOCC1)c1ccc(Nc2nccc(-c3cc4ccccc4s3)n2)cc1 the remaining binding was 100% (binding; competition with immobilised ligand; 1 µM).
For Nc1ncc2c(n1)-c1c([nH]c3ccc(C#CC4CC4)cc13)CCCC2, the remaining binding was 95% (binding; competition with immobilised ligand; 1 µM).
C[C@@H](c1ccc(-n2cnc3c(N)ncnc32)cc1)N1CCc2nn(C)c(Cc3ccccc3)c2C1=O has a remaining binding of 100% (binding; competition with immobilised ligand; 0.1 µM).
The remaining binding of CN1CCN(c2cnc3c(C4CCN(C(=O)c5ccc(OC(F)(F)F)cc5N)CC4)ncnc3c2)CC1 is reported as 100% (cell-free assay; competition with immobilised ligand; 1 µM).
For N#Cc1ccccc1CSc1nnc2c(n1)[nH]c1ccccc12, the remaining binding was 85% (binding; competition with immobilised ligand; 10 µM).
N#Cc1ccc(Nc2ccc3[nH]c(=O)[nH]c3c2)c(Cl)c1 gave a remaining binding of 67% (cell-free assay; competition with immobilised ligand; 1 µM).
With Cc1cnc(Nc2ccc(C(=O)N3CCC(N4CCCC4)CC3)cc2)nc1-c1cc2ccccc2s1 the remaining binding was 100% (binding; competition with immobilised ligand; 1 µM).
The remaining binding of COc1cnc(Nc2cccc(S(N)(=O)=O)c2)nc1N1CCN(c2ccccc2)C(=O)C1 is reported as 100% (binding; competition with immobilised ligand; 1 µM).
With COc1ncc2cc3ccccc3nc2c1C#N the remaining binding was 92% (cell-free assay; competition with immobilised ligand; 5 µM).
The remaining binding of C[C@@H]1CCN(c2nccc(-c3cnn4ncccc34)n2)C1 is reported as 93% (binding; 1 µM).
With O=C(Nc1cnc(Oc2ccc(F)cc2)nc1)N1CCc2ncccc2[C@@H]1c1ccc(F)cc1 the remaining binding was 100% (cell-free assay; competition with immobilised ligand; 1 µM).
With CN(CCCC(F)(F)F)c1nccc(-c2cnn3ncccc23)n1 the remaining binding was 100% (binding; 1 µM).
For Cc1nc(Cc2cccc(C(F)(F)F)c2)sc1-c1ccc(C(N)=O)nc1, the remaining binding was 82% (cell-free assay; competition with immobilised ligand; 1 µM).
With CC1CCCN1c1nccc(-c2cnn3ncccc23)n1 (stereo not shown) the remaining binding was 100% (binding; 1 µM).
C[C@@H]1CN(c2ccc3ncc(-c4ccc5[nH]nc(C6CC6)c5c4)n3n2)C[C@H](C)O1 gave a remaining binding of 98% (binding; competition with immobilised ligand; 50 nM).
O=C(Nc1cccnn1)N1CCC(=Cc2cccc(Oc3ccc(C(F)(F)F)cn3)c2)CC1 gave a remaining binding of 93% (cell-free assay; competition with immobilised ligand; 1 µM).
N[C@H]1CCN(c2nccc(-c3cnn4ncccc34)n2)C1 has a remaining binding of 97% (binding; 1 µM).
O=C(NCc1ncc(C(F)(F)F)cc1Cl)c1ccc2c(c1)C1(CCS(=O)(=O)CC1)[C@@H](C1CC1)N2S(=O)(=O)c1ccc(F)cc1 has a remaining binding of 94% (cell-free assay; competition with immobilised ligand; 1 µM).
CN(C)c1ncc(F)c(-c2cnn3ncccc23)n1 has a remaining binding of 100% (binding; 1 µM).
For O=C(NCC1CCOCC1)c1n[nH]cc1NC(=O)c1c(F)cccc1F, the remaining binding was 95% (binding; competition with immobilised ligand; 1 µM).
